Measurements reported in ChEMBL document CHEMBL1134546, “Structure-based design, synthesis, and biological evaluation of conformationally restricted novel 2-alkylthio-6-[1-(2,6-difluorophenyl)alkyl]-3,4-dihydro-5-alkylpyrimidin-4(3H)-ones as non-nucleoside inhibitors of HIV-1 reverse transcriptase” (J Med Chem, 2001).

Legend:
MT4 [1] = test: Anti-HIV-1 activity against WTIIIB HIV-1 strain in MT-4 cells; format: functional, cell-based; conditions: Homo sapiens
MT4 [2] = test: Anti-HIV-1 activity against Y181C HIV-1 strain in MT-4 cells; format: functional, cell-based; conditions: Homo sapiens
[3] = system: Human immunodeficiency virus 1; test: Anti-HIV-1 activity determined as dose required to reduce p24 antigen levels.; format: functional
[4] = system: Human immunodeficiency virus 1; test: Effective concentration against HIV-1 induced cytopathogenicity in MT-4 cells; format: functional, organism-based, MT4
Summary of the method: (§1)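 MT-4 cells (1 × 10⁴/well) incubated with serial compound dilutions (200 mM DMSO stock diluted in medium), with or without HIV-1 IIIB (100 CCID₅₀/well), 4 days at 37 °C in RPMI 1640 with 10% FCS. Viable cells counted by MTT. CC₅₀ from mock-infected cells and EC₅₀ as 50% protection from virus-induced cytopathicity, run in parallel. Mean of at least two experiments.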

MT4 [5] = test: CC50/EC50 ratio of the compound; format: functional
Summary of the method: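 Selectivity index, calculated as CC₅₀/EC₅₀. Both values come from the parallel MTT readout in mock-infected and HIV-1 IIIB-infected MT-4 cells (4-day incubation at 37 °C).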

MT4 [6] = test: Cytotoxicity against MT-4 cells.; format: functional, Homo sapiens; summary of the method: as §1
[7] = Y181C/WTIIIB ratio of the compound; format: functional
Summary of the method: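 Fold resistance, given as the EC₅₀ against Y181C mutant HIV-1 divided by the EC₅₀ against wild-type IIIB. Each EC₅₀ is the dose giving 50% protection of MT-4 cells from virus-induced cytopathicity, read by MTT.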

[8] = target: Human immunodeficiency virus type 1 reverse transcriptase (Human immunodeficiency virus 1, UniProt Q72547); test: Inhibitory activity against HIV-1 recombinant reverse transcriptase.
[9] = Human immunodeficiency virus 1, MT4

| SMILES | EC50 [4, 9] [nM] | Selectivity index (MT4 [5]) | CC50 (MT4 [6]; Homo sapiens, MT4) [nM] | IC50 [8] [nM] | also measured |
| --- | --- | --- | --- | --- | --- |
| Cc1ccnc2c1NC(=O)c1cccnc1N2C1CC1 [NEVIRAPINE] | – | – | – | – | EC50 (MT4 [1]): 370 nM; EC50 (MT4 [2]): > 30000 nM |
| CC(C)Sc1nc(Cc2c(F)cccc2F)cc(=O)[nH]1 | 50 | >4000 | – | – | EC90 [3]: 42 nM; EC99 [3]: 0.083 µM; EC99.9 [3]: 0.19 µM |
| O=C1Nc2ccc(Cl)cc2[C@@](C#CC2CC2)(C(F)(F)F)O1 [EFAVIRENZ] | – | – | – | – | EC50 (MT4 [1]): 4 nM; EC50 (MT4 [2]): 25 nM; Fold resistance [7]: 6 |
| CCC(c1ccccc1)c1cc(O)nc(SC(C)C)n1 (stereo not drawn) | 800 | 250 | 200000 | 2300 | – |
| CC(c1cc(O)nc(SC2CCCCC2)n1)c1c(Cl)cccc1Cl (stereo not drawn) | 2900 | >69 | > 200000 | – | – |
| CSc1nc(O)c(C)c(C(C)c2c(F)cccc2F)n1 (stereo not drawn) | 40 | >5000 | > 200000 | 20 | EC50 (MT4 [1]): 37 nM; EC50 (MT4 [2]): > 10000 nM; Fold resistance [7]: > 270 |
| CC(c1ccccc1)c1cc(O)nc(SC2CCCCC2)n1 (stereo not drawn) | 600 | 248 | 149000 | – | – |
| CCC(c1ccccc1)c1cc(O)nc(SC2CCCCC2)n1 (stereo not drawn) | 1300 | >154 | > 200000 | 3700 | – |
| CC(C)Sc1nc(O)cc(C(C)c2ccccc2)n1 (stereo not drawn) | 900 | >222 | > 200000 | 2300 | – |
| CC(c1cc(=O)[nH]c(SC2CCCC2)n1)c1c(F)cccc1F (stereo not drawn) | 30 | >6666 | > 200000 | 50 | EC90 [3]: 15 nM; EC99 [3]: 0.035 µM; EC99.9 [3]: 0.09 µM |
| Cc1c(C(C)c2c(F)cccc2F)nc(SC2CCCC2)[nH]c1=O (stereo in doubt; [-]3w) | – | >286 | – | 1000 | EC50 ([4]; mt4): 70 nM; CC50 (MT4 [6]): 200000 nM |
| CCC(c1cc(O)nc(SC(C)C)n1)c1cccc2ccccc12 (stereo not drawn) | 1500 | 33.3 | 50000 | 800 | – |
| Cc1c(O)nc(SC(C)C)nc1C(C)c1c(F)cccc1F (stereo not drawn) | 7 | >28570 | > 200000 | 19 | – |
| CCC(c1cc(O)nc(SC2CCCCC2)n1)c1cccc2ccccc12 (stereo not drawn) | 180 | 94 | 16900 | 1400 | – |
| CCOCn1c(Cc2ccccc2)c(C(C)C)c(=O)[nH]c1=O [EMIVIRINE] | 30 | 6666 | – | – | EC90 [3]: 14 nM; EC99 [3]: 0.041 µM; EC99.9 [3]: 0.082 µM |
| CC(C)Sc1nc(O)cc(C(C)c2cccc3ccccc23)n1 (stereo not drawn) | 1100 | 108 | 119000 | 5800 | – |
| Cc1c(Cc2c(F)cccc2F)nc(SC2CCCC2)[nH]c1=O | 80 | >2500 | – | – | EC90 [3]: 40 nM; EC99 [3]: 0.075 µM; EC99.9 [3]: 0.15 µM; EC50 (MT4 [1]): 40 nM; EC50 (MT4 [2]): 1200 nM; Fold resistance [7]: 30 |
| CCC(C)Sc1nc(O)cc(C(C)c2c(F)cccc2F)n1 (stereo not drawn) | 30 | >6666 | > 200000 | – | – |
| CSc1nc(O)cc(C(C)c2c(F)cccc2F)n1 (stereo not drawn) | 180 | 115 | 20800 | 200 | – |
| Cc1c(C(C)c2c(F)cccc2F)nc(SC2CCCC2)[nH]c1=O (stereo in doubt; [+]3w) | – | >100000 | > 200000 | 8 | EC50 ([4]; mt4): 2 nM |
| Cc1c(C(C)c2c(F)cccc2F)nc(SC2CCCC2)[nH]c1=O (stereo in doubt; 3w) | – | >33333 | – | 5 | EC90 [3]: 6 nM; EC99 [3]: 0.015 µM; EC99.9 [3]: 0.033 µM; EC50 ([4]; mt4): 6 nM |
| CC(c1ccccc1)c1cc(O)nc(SC2CCCC2)n1 (stereo not drawn) | 600 | 333 | 159000 | 2100 | – |
| CCC(c1cc(O)nc(SC(C)C)n1)c1c(F)cccc1F (stereo not drawn) | 80 | 875 | 70000 | – | EC90 [3]: 15 nM; EC99 [3]: 0.035 µM; EC99.9 [3]: 0.09 µM |
| CCC(C)Sc1nc(O)c(C)c(C(C)c2c(F)cccc2F)n1 (stereo not drawn) | 30 | 6666 | > 200000 | 20 | EC50 (MT4 [1]): 20 nM; EC50 (MT4 [2]): 300 nM; Fold resistance [7]: 15 |
| CC(c1cc(O)nc(SC2CCCC2)n1)c1cccc2ccccc12 (stereo not drawn) | 500 | 186 | 93000 | 400 | – |
| CC(c1cc(O)nc(SC2CCCCC2)n1)c1cccc2ccccc12 (stereo not drawn) | 140 | 321.4 | 45000 | 2600 | – |

The next lines start with results.

| EC50 [4, 9] [nM] | SMILES | Selectivity index (MT4 [5]) | CC50 (MT4 [6]; Homo sapiens, MT4) [nM] | IC50 [8] [nM] | also measured |
| --- | --- | --- | --- | --- | --- |
| 1200 | CC(C)Sc1nc(O)cc(C(C)c2c(Cl)cccc2Cl)n1 (stereo not drawn) | 97.5 | 117000 | – | – |
| 8 | CCCCSc1nc(O)c(C)c(C(C)c2c(F)cccc2F)n1 (stereo not drawn) | 14000 | 112000 | – | – |
| 150 | CCC(c1cc(O)nc(SC2CCCC2)n1)c1c(F)cccc1F (stereo not drawn) | 1333 | > 200000 | – | EC90 [3]: 80 nM; EC99 [3]: 0.15 µM; EC99.9 [3]: 0.3 µM |
| 3000 | CCC(c1cc(O)nc(SC2CCCC2)n1)c1cccc2ccccc12 (stereo not drawn) | 17 | 51000 | – | – |
| 50 | Cc1c(Cc2c(F)cccc2F)nc(SC(C)C)[nH]c1=O | >4000 | – | – | EC90 [3]: 26 nM; EC99 [3]: 0.065 µM; EC99.9 [3]: 0.15 µM |
| 230 | CCC(C)Sc1nc(O)cc(C(C)c2ccccc2)n1 (stereo not drawn) | 870 | 200000 | – | – |
| 50 | CC(C)Sc1nc(O)cc(C(C)c2c(F)cccc2F)n1 (stereo not drawn) | 3340 | 167000 | – | EC90 [3]: 42 nM; EC99 [3]: 0.083 µM; EC99.9 [3]: 0.19 µM |
| 50 | CCC(c1cc(O)nc(SC2CCCCC2)n1)c1c(F)cccc1F (stereo not drawn) | 2600 | > 200000 | – | – |
| 10 | Cc1c(O)nc(SCC(C)C)nc1C(C)c1c(F)cccc1F (stereo not drawn) | >20000 | > 200000 | – | – |
| 1000 | CC(c1cc(O)nc(SC2CCCC2)n1)c1c(Cl)cccc1Cl (stereo not drawn) | 78.3 | 78300 | – | – |
| 50 | CCC(C)Sc1nc(O)c(C)c(Cc2c(F)cccc2F)n1 (stereo not drawn) | >4000 | > 200000 | – | – |
| 400 | CCC(c1cc(O)nc(SC(C)C)n1)c1c(Cl)cccc1Cl (stereo not drawn) | >500 | > 200000 | – | – |
| 80 | O=c1cc(Cc2c(F)cccc2F)nc(SC2CCCC2)[nH]1 | >2500 | – | – | EC90 [3]: 80 nM; EC99 [3]: 0.15 µM; EC99.9 [3]: 0.3 µM |
| 50 | CC(C)CSc1nc(O)cc(C(C)c2c(F)cccc2F)n1 (stereo not drawn) | >4000 | > 200000 | – | – |
| 400 | CCC(C)Sc1nc(O)cc(C(CC)c2ccccc2)n1 (stereo not drawn) | >500 | > 200000 | – | – |
| 1000 | CCC(c1cc(O)nc(SC2CCCC2)n1)c1c(Cl)cccc1Cl (stereo not drawn) | 23.4 | 23400 | – | – |
| 3600 | CCC(c1cc(O)nc(SC2CCCCC2)n1)c1c(Cl)cccc1Cl (stereo not drawn) | >55.5 | > 200000 | – | – |
| 1000 | CCC(c1ccccc1)c1cc(O)nc(SC2CCCC2)n1 (stereo not drawn) | >200 | > 200000 | > 10000 | – |
| 160 | CC(c1cc(O)nc(SC2CCCCC2)n1)c1c(F)cccc1F (stereo not drawn) | >1250 | > 200000 | – | – |
| 18 | Cc1c(O)nc(SC2CCCCC2)nc1C(C)c1c(F)cccc1F (stereo not drawn) | >11111 | > 200000 | – | – |
| 70 | CCCCSc1nc(O)cc(C(C)c2c(F)cccc2F)n1 (stereo not drawn) | 2857 | > 200000 | – | – |
| 40 | CCC(C)Sc1nc(O)cc(Cc2c(F)cccc2F)n1 (stereo not drawn) | >5000 | – | – | – |
